zfTRPN1 agonist: agonists of zebrafish TRPN1 channel; HEK293 zebrafish TRPN1-YFP, Fluo-8 calcium fluorescence; 100% = response to 87 µM carbachol; activation, % at 3 µM; 220,000 compounds, 0.18% hits;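 active means activation above its plate's cutoff, the mean activation of test wells on that plate plus 3 SD, cut at about 19% in these data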;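 further: 0% = DMSO alone and 100% = 87 µM carbachol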
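Material: zebrafish TRPN1-YFP in HEK293 cells; Doses: single test compound dose, 3 µM nominal, 0.3% DMSO; Timing: dye loading 1 h at 37 °C, then 30 min room temperature; Technique: intracellular calcium fluorescence with Fluo-8; Benchmarks: high carbachol 87 µM, low DMSO alone.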
LANA-H2A inh: blocks KSHV LANA binding to histone H2A/H2B. AID 2629. cell-free LANA-H2A/H2B peptide, fluorescence polarization. 320,000 compounds, 0.6% hits. inhibition, % (test concentration not listed); in the data active means inhibition mostly above about 10%, no sharp cut-off; inactive means mostly below about 6.7%
TAAR1 antagonist: human TAAR1 antagonism | CHO RD-HGA16 TAAR1, Fluo-8 calcium fluorescence, antagonist | AID 624466 | inhibition, % at 3 µM | 360,000 compounds, 1.5% hits;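 active means inhibition above a per-plate cutoff, the mean inhibition of test compounds on that plate plus 3 SD, cut at about 49% in these data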;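 further: 0% = DMSO plus EC80 beta-PEA response and 100% = DMSO alone without agonist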
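Test system – hTAAR1-expressing CHO RD-HGA16 cells, Gα16-coupled · Also added – β-PEA at EC80 concentration, post-compound challenge · Compound – 3 µM, single point · Incubation – dye loading 75 min at 37 °C, then 30 min room temperature · Measured by – Fluo-8 intracellular calcium dye fluorescence, real-time kinetic reads · Benchmarks – vehicle and agonist controls · Replicates – singlicate, one well per test compound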
GPR7 antagonist: blocks human GPR7 receptor signaling; P48145; GPR7-expressing cells, fluorescence antagonist assay; inhibition, % at 4.4 µM; 290,000 compounds, 1.1% hits; AID 1861; in the data active means inhibition above about 16%, passing the limit was not always enough;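 further: cells stimulated with the agonist NPW; 0% = agonist with vehicle and 100% = vehicle without agonist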
Target sequence (P48145 whole entry, looked up): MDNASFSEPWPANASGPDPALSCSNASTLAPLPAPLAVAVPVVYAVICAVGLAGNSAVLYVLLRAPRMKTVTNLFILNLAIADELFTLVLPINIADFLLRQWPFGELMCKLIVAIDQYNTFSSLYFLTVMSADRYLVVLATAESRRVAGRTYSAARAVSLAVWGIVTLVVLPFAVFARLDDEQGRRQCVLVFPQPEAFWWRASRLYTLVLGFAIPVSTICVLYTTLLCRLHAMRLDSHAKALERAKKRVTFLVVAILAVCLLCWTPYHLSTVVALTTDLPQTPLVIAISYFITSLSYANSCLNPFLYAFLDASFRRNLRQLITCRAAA
TRPML3 agonist: human mucolipin-3 channel agonism; Q8TDD5; HEK293 TRPML3-YFP, Fluo-8 calcium fluorescence; 100% = the carbachol control signal; activation, % at 3 µM; 220,000 compounds, 0.29% hits;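 active means activation above its plate's cutoff, the mean activation of the plate's test wells plus 3 SD, cut at about 12% in these data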;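 further: 0% = DMSO only wells and 100% = carbachol wells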
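Test system: HEK293 cells stably carrying human TRPML3-YFP; Doses: single dose, 3 µM final nominal compound, 0.3% DMSO final; Schedule: dye loading 1 h 37 °C then 30 min ambient, 125 s read; Technique: Fluo-8 calcium fluorescence; Benchmarks: high control carbachol 87 µM, low control DMSO.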
TAAR1 agonist: agonists of human TAAR1; CHO RD-HGA16 TAAR1, Fluo-8 calcium fluorescence; vehicle wells 0%, saturating PEA agonist 100%; activation, % at 3 µM; 360,000 compounds, 0.99% hits;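 active means activation above the mean activation of all test compounds in the run plus 3 SD, cut at about 38% in these data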
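test system = CHO RD-HGA16 cells carrying human TAAR1 plus Gα16 | schedule = 17-24 h seeding, 75 min 37 °C dye, 30 min RT | compound dosing = 3 µM single concentration | control set = DMSO and PEA EC100 | replicates = n 1 | signal = Fluo-8 fluorescence, 5 s baseline then 140 s kinetic read | measure = percent activation vs PEA EC100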
* = called active by the depositor; . = no result given; + = active, no number. Shown are actives, neighbours in structure and some others; about 3.4% of the full set was active somewhere.

SMILES	zfTRPN1 agonist	LANA-H2A inh	TAAR1 antagonist	GPR7 antagonist	TRPML3 agonist	TAAR1 agonist
CCCN1CCCCC(NC(C)=O)C1=O (stereo not given)	.	.	-16	.	.	1
COc1ccc(-c2n(Cc3ccccc3)c3ccccc3[n+]2Cc2ccccc2)cc1	-1	3	-32	56*	1	5
Cc1cccc(CCNC(=O)C2CCN(S(=O)(=O)c3c(C)noc3C)CC2)c1	-1	0	-13	-3	0	2
O=C(CCCSc1nc2ccccc2[nH]1)N1CCN(c2ccc([N+](=O)[O-])cc2)CC1	0	0	1	18*	0	-1
COc1ccc(C2C=C(c3cccs3)Nc3nc(CCCO)nn32)cc1 (stereo not given)	3	74*	.	12	1	.
CCOC(=O)c1c2c(n(Cc3ccccc3)c1C)C(=O)C(=O)c1ccccc1-2	.	.	55*	.	.	3
COc1ccc(CNC(=O)CN2C(=O)CCSc3ccc(S(=O)(=O)N4CCCC4)cc32)cc1	.	-2	-15	1	.	1
COC(=O)N1C[C@H](OCc2ccccc2)[C@H]2C[C@@H]1c1ccccc1O2	.	.	-20	.	.	-1
CCOC(=O)C1=CCN(S(=O)(=O)c2ccc(Br)cc2)C1c1cccc(Br)c1 (stereo not given)	.	.	-3	.	.	0
Cc1ccc2nc(C(O)C(O)c3nc4ccc(C)cc4[nH]3)[nH]c2c1 (stereo not given)	1	-1	-7	-3	1	38*
Cc1oc(-c2ccccc2Cl)nc1CS(=O)CC(=O)NCCc1ccccc1 (stereo not given)	.	-6	-14	3	.	38*
CCOC(=O)[C@]12CCCC=C1N(Cc1ccccc1)C(=O)[C@H](CC(=O)NCc1cccc3ccccc13)C2	.	.	30	.	.	6
CC(C)(C)S(=O)N1Cc2cc(C(=O)N[C@@H]3CCN(Cc4ccccc4)C3)nc(-c3cccc(-c4cc5ccccc5o4)c3)c2[C@@H]1CCO (stereo not given in full)	.	.	59*	.	.	13
COc1ccccc1N(C)S(=O)(=O)c1ccc(C(=O)NCC(c2ccco2)N2CCCCC2)cc1 (stereo not given)	.	.	8	.	.	2
CC(OC(=O)c1ccc(O)cc1)C(=O)Nc1nc(-c2ccccc2)cs1 (stereo not given)	.	3	18	.	.	9
Clc1ccc(N=c2ssnc2Cl)cc1	3	6	18	-13	2	46*
FC(F)(F)c1nc(-c2ccncc2)ncc1-c1nnnn1-c1ccccc1	2	0	5	-7	1	4
C[C@@H]1CN(c2ccc(N3CCN(C(=O)OC(C)(C)C)C[C@@H]3C)cc2C#N)C[C@H](C)O1	.	.	-29	.	.	2
CN1c2ccsc2/C(=N/Nc2ccc(F)cc2)CS1(=O)=O	-1	4	29	17	0	44*
CCNS(=O)(=O)c1ccc(CCC(=O)Nc2cc(Cl)ccc2Oc2ccccc2)cc1	-2	3	83*	-8	-1	20
COc1ccccc1N1CCN(C(=O)c2cc3cc(C)ccc3[nH]2)CC1	.	15*	-14	-2	.	1
O=[N+]([O-])c1ccc(C(=S)N2CCCC2)cc1	-1	+	-21	2	0	-1
c1ccc(N2CCN(c3ncnc4c3oc3ccccc34)CC2)cc1	2	2	49*	-10	0	15
Cc1cc(C)n(CC(O)Cn2c3ccc(Br)cc3c3cc(Br)ccc32)c(=O)n1 (stereo not given)	-1	15*	41	0	0	33
CC1CCN(c2nc(-c3cccnc3)nc3scc(-c4ccccc4)c23)CC1	1	-3	-2	0	1	2
Cc1ccc(CN2CC(N3CCC[C@@H]3C)CS2(=O)=O)cc1 (stereo not given in full)	.	.	-9	.	.	1
O=[N+]([O-])c1ccc(Sc2nc3ccccc3[nH]2)c(Cl)c1	.	.	1	.	.	0
CCC(=O)NC1=C(Cl)C(=O)C(NC(=O)CC)=C(Cl)C1=O	-3	.	50*	-26	-1	46*

Screening results from PubChem BioAssay.
